Data as given in ChEMBL document CHEMBL3352168, “Potent, orally available, selective COX-2 inhibitors based on 2-imidazoline core” (Eur J Med Chem, 2014).
Each block holds one molecule with its values, some of them ahead of it.

What was measured:
[1] = target: T1, Prostaglandin G/H synthase 2 (Homo sapiens, UniProt P35354); test: Inhibition of human recombinant COX2 using fluorometric substrate by fluorescent inhibitor screening assay
T1 sequence (P35354 whole entry): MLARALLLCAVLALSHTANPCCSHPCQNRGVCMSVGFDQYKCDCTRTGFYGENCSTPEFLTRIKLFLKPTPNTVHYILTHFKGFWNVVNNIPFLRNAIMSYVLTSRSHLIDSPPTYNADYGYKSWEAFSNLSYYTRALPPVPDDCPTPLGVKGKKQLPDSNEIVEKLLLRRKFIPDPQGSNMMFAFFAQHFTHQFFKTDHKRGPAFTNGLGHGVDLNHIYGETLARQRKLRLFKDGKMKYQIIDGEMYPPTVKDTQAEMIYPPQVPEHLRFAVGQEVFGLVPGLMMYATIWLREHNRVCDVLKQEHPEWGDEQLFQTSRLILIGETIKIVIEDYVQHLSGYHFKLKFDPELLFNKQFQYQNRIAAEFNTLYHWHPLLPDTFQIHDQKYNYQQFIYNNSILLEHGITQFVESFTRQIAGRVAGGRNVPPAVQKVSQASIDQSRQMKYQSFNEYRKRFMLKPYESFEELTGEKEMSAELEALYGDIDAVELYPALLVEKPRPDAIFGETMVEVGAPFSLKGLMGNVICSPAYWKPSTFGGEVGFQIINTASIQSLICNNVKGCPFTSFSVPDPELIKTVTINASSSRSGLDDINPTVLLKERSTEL
Outline: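 Human recombinant COX-2 in 100 mM Tris-HCl pH 8.0 with heme and ADHP fluorometric substrate; inhibitor added at final […] (units as printed) from DMSO stocks; reaction started with arachidonic acid, 2 min at room temperature. Resorufin fluorescence read at ex 535/em 590 nm; % inhibition vs no-inhibitor activity; IC50 from concentration–inhibition curve, triplicate determinations.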

[2] = target: T2, Prostaglandin G/H synthase 1 (Ovis aries) (UniProt P05979); test: Inhibition of ovine COX1 using fluorometric substrate at 100 uM by fluorescent inhibitor screening assay
T2 sequence (whole entry): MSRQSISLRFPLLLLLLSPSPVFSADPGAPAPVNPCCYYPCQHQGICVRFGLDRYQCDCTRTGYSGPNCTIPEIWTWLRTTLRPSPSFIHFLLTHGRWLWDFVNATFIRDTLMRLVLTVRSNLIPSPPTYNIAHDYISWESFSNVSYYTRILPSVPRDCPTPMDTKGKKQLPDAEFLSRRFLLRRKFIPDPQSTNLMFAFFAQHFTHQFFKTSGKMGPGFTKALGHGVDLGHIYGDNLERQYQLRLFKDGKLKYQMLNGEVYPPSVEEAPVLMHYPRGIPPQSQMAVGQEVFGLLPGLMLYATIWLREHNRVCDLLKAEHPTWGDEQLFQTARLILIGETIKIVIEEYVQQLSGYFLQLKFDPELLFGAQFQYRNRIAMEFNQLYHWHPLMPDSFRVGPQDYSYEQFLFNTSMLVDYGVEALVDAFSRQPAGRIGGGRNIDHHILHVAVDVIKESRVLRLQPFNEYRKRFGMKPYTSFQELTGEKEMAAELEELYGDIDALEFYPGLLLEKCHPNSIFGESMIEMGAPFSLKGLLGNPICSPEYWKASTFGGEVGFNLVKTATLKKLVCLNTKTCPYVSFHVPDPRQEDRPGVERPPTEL

[3] = system: Plasma; test: Cmax in C57Bl mouse plasma assessed as aromatization metabolite at 10 mg/kg, po; format: ADME, organism-based; set-up: dose 10 mg/kg, route oral; details: in vivo
[4] = AUC (0 to 240 mins) in C57Bl mouse brain at 10 mg/kg, po; format: ADME, organism-based; set-up: time < 4 hr, dose 10 mg/kg, route oral
Outline: (§1)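 Male C57Bl mice, about 2 months old, 18.1–23.6 g, fasted overnight, dosed by oral gavage; 4 animals per group plus non-dosed control group; killed by cervical dislocation for blood and whole brain. Plasma precipitated with internal standard; brain homogenized in 67% methanol, centrifuged, spiked with internal standard; quantified by HPLC-MS against blank-brain calibration.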

[5] = AUC (0 to 240 mins) in C57Bl mouse plasma at 10 mg/kg, po; format: ADME, organism-based; set-up: time < 4 hr, dose 10 mg/kg, route oral; outline: as §1
[6] = AUC (0 to infinity) in C57Bl mouse brain at 10 mg/kg, po; format: ADME, organism-based; set-up: time infinity, dose 10 mg/kg, route oral; outline: as §1
[7] = system: Plasma; test: Volume of distribution at steady state in C57Bl mouse plasma at 10 mg/kg, po; format: ADME, organism-based; set-up: dose 10 mg/kg, route oral; details: in vivo; outline: as §1
[8] = system: Brain; test: AUC (0 to infinity) in C57Bl mouse brain assessed as aromatization metabolite at 10 mg/kg, po; format: ADME, organism-based; set-up: time infinity, dose 10 mg/kg, route oral; details: in vivo
[9] = system: Plasma; test: Half life in C57Bl mouse plasma assessed as aromatization metabolite at 10 mg/kg, po; format: ADME, organism-based; set-up: dose 10 mg/kg, route oral; details: in vivo
[10] = system: Mus musculus; test: Antiinflammatory activity in mouse assessed as reduction in carrageenan-induced inflamed paw volume at 3.7 mg/kg, ip relative to untreated control; format: functional; details: route intraperitoneal
[11] = system: Brain; test: Tmax in C57Bl mouse brain assessed as aromatization metabolite at 10 mg/kg, po; format: ADME, organism-based; set-up: dose 10 mg/kg, route oral; details: in vivo
[12] = system: Plasma; test: AUC (0 to infinity) in C57Bl mouse plasma assessed as aromatization metabolite at 10 mg/kg, po; format: ADME, organism-based; set-up: dose 10 mg/kg, route oral, time infinity; details: in vivo
[13] = system: Plasma; test: Drug metabolism in C57Bl mouse plasma at 10 mg/kg, po; format: ADME, organism-based; set-up: dose 10 mg/kg, route oral; details: in vivo
[14] = system: Brain; test: AUC (0 to 240 mins) in C57Bl mouse brain assessed as aromatization metabolite at 10 mg/kg, po; format: ADME, organism-based; set-up: time < 4 hr, dose 10 mg/kg, route oral; details: in vivo, 4 h
[15] = Tmax in C57Bl mouse plasma at 10 mg/kg, po; format: ADME, organism-based; set-up: dose 10 mg/kg, route oral; outline: as §1
[16] = AUC (0 to infinity) in C57Bl mouse plasma at 10 mg/kg, po; format: ADME, organism-based; set-up: time infinity, dose 10 mg/kg, route oral; outline: as §1
[17] = system: Plasma; test: AUC (0 to 240 mins) in C57Bl mouse plasma assessed as aromatization metabolite at 10 mg/kg, po; format: ADME, organism-based; set-up: time < 4 hr, dose 10 mg/kg, route oral; details: in vivo, 4 h
[18] = system: Brain; test: Half life in C57Bl mouse brain assessed as aromatization metabolite at 10 mg/kg, po; format: ADME, organism-based; set-up: dose 10 mg/kg, route oral; details: in vivo
[19] = Half life in C57Bl mouse brain at 10 mg/kg, po; format: ADME, organism-based; set-up: dose 10 mg/kg, route oral; outline: as §1
[20] = Cmax in C57Bl mouse plasma at 10 mg/kg, po; format: ADME, organism-based; set-up: dose 10 mg/kg, route oral; outline: as §1
[21] = Clearance in C57Bl mouse plasma at 10 mg/kg, po; format: ADME, organism-based; set-up: dose 10 mg/kg, route oral; outline: as §1
[22] = system: Brain; test: Drug metabolism in C57Bl mouse brain at 10 mg/kg, po; format: ADME, organism-based; set-up: dose 10 mg/kg, route oral; details: in vivo
[23] = system: Plasma; test: Tmax in C57Bl mouse plasma assessed as aromatization metabolite at 10 mg/kg, po; format: ADME, organism-based; set-up: dose 10 mg/kg, route oral; details: in vivo
[24] = system: Brain; test: Cmax in C57Bl mouse brain assessed as aromatization metabolite at 10 mg/kg, po; format: ADME, organism-based; set-up: dose 10 mg/kg, route oral; details: in vivo
[25] = Half life in C57Bl mouse plasma at 10 mg/kg, po; format: ADME, organism-based; set-up: dose 10 mg/kg, route oral; outline: as §1
[26] = Cmax in C57Bl mouse brain at 10 mg/kg, po; format: ADME, organism-based; set-up: dose 10 mg/kg, route oral; outline: as §1
[27] = Tmax in C57Bl mouse brain at 10 mg/kg, po; format: ADME, organism-based; set-up: dose 10 mg/kg, route oral; outline: as §1

IC50 [1]: 6.2 µM
inhibition [2]: 3%
SMILES: COc1ccc(C2=NCCN2c2ccc(S(N)(=O)=O)cc2)cc1Cl

IC50 [1]: > 10 µM
inhibition [2]: 12.6%
SMILES: CS(=O)(=O)c1ccc(N2CCN=C2c2ccc(F)cc2)cc1

IC50 [1]: 9.5 µM
inhibition [2]: -5.5%
SMILES: COc1ccc(C2=NCCN2c2ccc(S(N)(=O)=O)cc2)cc1F

IC50 [1]: 6.7 µM
inhibition [2]: 6.6%
SMILES: NS(=O)(=O)c1ccc(N2CCN=C2c2ccc(F)c(F)c2)cc1

IC50 [1]: 2.9 µM
inhibition [2]: 12.9%
SMILES: NS(=O)(=O)c1ccc(N2CCN=C2c2cccc(Br)c2)cc1

IC50 [1]: > 10 µM
inhibition [2]: 1.5%
SMILES: Cc1cccc(C2=NCCN2c2ccc(S(N)(=O)=O)cc2)c1

IC50 [1]: 1.8 µM
inhibition [2]: 2.7%
SMILES: NS(=O)(=O)c1ccc(N2CCN=C2c2ccc(Cl)c(C(F)(F)F)c2)cc1

IC50 [1]: 2.1 µM
inhibition [2]: 1.9%
SMILES: CS(=O)(=O)c1ccc(N2CCN=C2c2ccc(Cl)c(Cl)c2)cc1

IC50 [1]: 7.1 µM
inhibition [2]: 3.2%
SMILES: CS(=O)(=O)c1ccc(N2CCN=C2c2ccc(Cl)cc2)cc1

IC50 [1]: 6.8 µM
inhibition [2]: 12.6%
SMILES: CS(=O)(=O)c1ccc(N2CCN=C2c2cccc(Br)c2)cc1

IC50 [1]: > 10 µM
inhibition [2]: 5.5%
SMILES: CC1CN(c2ccc(S(N)(=O)=O)cc2)C(c2ccc(F)cc2)=N1 (racemic)

IC50 [1]: 2.5 µM
inhibition [2]: -8%
SMILES: NS(=O)(=O)c1ccc(N2CCN=C2c2cccc(Cl)c2)cc1

IC50 [1]: 3.4 µM
inhibition [2]: 0.4%
SMILES: NS(=O)(=O)c1ccc(N2CCN=C2c2ccc(Cl)cc2)cc1

IC50 [1]: 7.2 µM
inhibition [2]: -1.4%
SMILES: NS(=O)(=O)c1ccc(N2CCN=C2c2cccc(F)c2)cc1

Cmax [3]: 735 ng/mL
AUC(0-t) at 4 h [4]: 491 ng·h/mL
AUC(0-t) at 4 h [5]: 11700 ng·h/mL
AUC(0-inf) [6]: 525 ng·h/mL
Vdss [7]: 1.22 L/kg
AUC [8]: 8533 ng·min/mL
t1/2 [9]: 4.65 h
Tmax [11]: 2 h
AUC [12]: 364739 ng·min/mL
Drug metabolism [13]: metabolite_detected
AUC [14]: 5969 ng·min/mL
Tmax [15]: 5 min
AUC(0-inf) [16]: 12700 ng·h/mL
AUC [17]: 145573 ng·min/mL
t1/2 [18]: 1.87 h
half-life [19]: 0.967 h
Cmax [20]: 6140 ng/mL
CL/F [21]: 13 mL/min/kg
Drug metabolism [22]: metabolite_detected
Tmax [23]: 2 h
IC50 [1]: 0.3 µM
Cmax [24]: 33 ng/mL
half-life [25]: 1.08 h
Cmax [26]: 267 ng/mL
Tmax [27]: 0.5 h
inhibition [2]: 8.7%
SMILES: NS(=O)(=O)c1ccc(N2CCN=C2c2ccc(Cl)c(Cl)c2)cc1
inhibition in vivo at 3.7 mg/kg [10]: 56%

IC50 [1]: > 10 µM
inhibition [2]: 6%
SMILES: Cc1cccc(C2=NCCN2c2ccc(S(C)(=O)=O)cc2)c1
